Screening results (PubChem)
tolC growth inh: blocks growth of E. coli BW25113 tolC mutant. OD615. growth inhibition, % at 10 µM (by protocol). hit rate 2.2% among 65,000. AID 573;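 active = growth inhibition at or above a cutoff equal to the mean over every tested compound plus 3 SD, cut at about 60% in these data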;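 note: growth measured after 20 h incubation at 37 °C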
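signal = optical density read at 615 nm | test system = E. coli ΔtolC::kan strain BW25113 | timing = 20 h compound exposure of bacteria at 37 °C | buffer or medium = LB medium plus 50 µg/mL kanamycin | compound dosing = 10 µM final, single dose | evaluation = % inhibition of E. coli growth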
PLAP activator: human PLAP activation | purified PLAP enzyme, luminescent substrate read-out; stronger effect = higher value | hit rate 1.2% among 96,000 | activation fold at 20 µM | P05187; in the data active = activation fold above about 2
Target sequence (P05187 whole entry, looked up): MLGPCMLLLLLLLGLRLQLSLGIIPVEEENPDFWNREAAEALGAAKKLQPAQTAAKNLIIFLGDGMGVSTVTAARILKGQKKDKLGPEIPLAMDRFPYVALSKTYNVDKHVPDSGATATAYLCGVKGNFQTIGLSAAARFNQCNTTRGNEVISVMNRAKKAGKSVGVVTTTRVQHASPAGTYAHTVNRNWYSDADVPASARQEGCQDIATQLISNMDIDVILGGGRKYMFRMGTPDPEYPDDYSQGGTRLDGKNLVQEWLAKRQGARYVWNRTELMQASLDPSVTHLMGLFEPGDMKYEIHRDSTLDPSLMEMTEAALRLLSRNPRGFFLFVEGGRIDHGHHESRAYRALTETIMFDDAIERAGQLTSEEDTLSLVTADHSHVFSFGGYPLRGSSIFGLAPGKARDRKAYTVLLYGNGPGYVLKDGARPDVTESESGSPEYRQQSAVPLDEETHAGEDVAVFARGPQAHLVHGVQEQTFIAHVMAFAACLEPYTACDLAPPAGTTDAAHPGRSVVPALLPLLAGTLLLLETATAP
HePTP inhibitor: human HePTP phosphatase inhibition; P35236; recombinant HePTP phosphatase activity, OD absorbance; inhibition, % at 20 µM; hit rate 0.64% among 110,000; in the data active = inhibition above about 50%
PostGolgi yeast: growth inhibition of a yeast mutant, post-Golgi transport screen; post-Golgi transport phenotypic cell assay; hit rate 0.9% among 98,000; AID 739; inhibition, % at 10 µM;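 note: yeast cells grown in 1536-well plates; yeast grown about 18 h at 30C before absorbance read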
E coli WT exp: growth inhibitors of E. coli BW25113 wild type; OD600 absorbance; growth inhibition, % at 100 µM; hit rate 0.15% among 98,000;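 active = growth inhibition above about 50% at one test dose, limit read from the data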;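 note: growth measured after 20 h incubation at 37 °C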
PostGolgi ctrl: growth of the yeast control strain, post-Golgi counter-screen. AID 738. inhibition, % at 10 µM. hit rate 5% among 98,000. efflux-deficient yeast background strain, growth absorbance A615, 16 h
Hits are given with their value; - = inactive; . = no result given. Only some compounds are listed: those with a hit (about 5.4% of all), similar ones and a draw of the others. Cut-off read from the data, not from the text of the source, unless noted: active = inhibition above about 30%; inactive = the rest.

SMILES	tolC growth inh	PLAP activator	HePTP inhibitor	PostGolgi yeast	E coli WT exp	PostGolgi ctrl
CCOC(=O)c1ccc(CSc2n[nH]c(C)n2)o1	-	2	-	-	-	-
COc1ccc(-n2c(=O)c3c4c(sc3n3c(C)nnc23)COC(C(C)C)C4)cc1 (stereo not drawn)	-	.	-	.	.	.
Cc1nc(Nc2nc(O)cc(=O)[nH]2)nc2c(C)cccc12	.	.	103	.	.	.
CSc1nc(N)nc(SCC(=O)OC(C)C)c1C#N	-	-	-	-	-	-
CN(C(=O)c1cnc(N2CCN(c3ncccn3)CC2)c2ccccc12)c1ccc(Cl)cc1	-	-	-	-	-	73
COc1ccc(-c2nnc(SCc3cccc(C#N)c3)o2)cc1	-	-	-	-	-	-
CC1CCN(S(=O)(=O)c2ccc(Cl)cc2Br)CC1	98	-	-	-	-	-
COc1c(N2CCN(C(=S)NCc3ccccc3)C(C)C2)c(F)cc2c(=O)c(C(=O)O)cn(C3CC3)c12 (stereo not drawn)	.	-	.	-	88	-
COC(=O)c1c(C)[nH]c(C(=O)OCC(=O)NCC(C)C)c1C	.	-	.	-	-	-
Cc1cc(Cl)cc(C)c1OCCCCNCCO	.	.	105	.	.	.
COc1ccc(/C(O)=C2\C(=O)C(=O)N(c3cc(C)on3)C2c2cccc(OC)c2OC)cc1C (stereo not drawn)	-	-	-	-	-	-
Cc1ccc(-c2nc(CSCC(=O)NCCN3CCN(Cc4ccccc4)CC3)c(C)o2)cc1	-	-	.	-	-	38
NC(N)=N/N=C/c1ccc(OCc2ccccc2Cl)cc1	.	-	.	-	99	36
CCc1nc(N2CCCCC2C)c2oc3ccccc3c2n1 (stereo not drawn)	100	-	-	-	-	-
Cc1cccc2cc(CN(CCCO)C(=O)Nc3ccccc3Cl)c(=O)[nH]c12	-	-	-	-	-	-
CCCCCCCCn1c(/N=C/c2cccc(OCC)c2O)nc2ccccc21	.	.	-	.	.	.
Cc1sc(NC(=O)CSc2nnc(-c3ccccc3)o2)c(C#N)c1C	-	-	-	-	-	46
COc1ccc(CCNc2nc(C)nc3c2oc2ccccc23)cc1OC	.	2	-	-	-	-
O=C(CC(c1ccccc1)c1ccco1)N1CCOCC1 (stereo not drawn)	-	.	-	.	.	.
Cc1ccc(-n2nnnc2SCc2nnc(-c3ccccc3Br)o2)c(C)c1	-	-	-	-	-	47
c1ccc(N2CCN(c3nnc(Cc4cccnc4)c4ccccc34)CC2)nc1	-	-	-	-	-	-
CCOc1ccccc1N(CC(=O)Nc1ccc2c(c1)OCCO2)S(C)(=O)=O	-	-	-	-	-	34
O=C(Nc1ccccc1)NC1(C(=O)NCCCN2CCOCC2)CCCCC1	-	-	-	-	-	-
O=C(NC1CC2CCCC(C1)N2C(=O)NCc1ccccc1)C1CC1 (stereo not drawn)	-	-	-	-	-	-
ON=C1CCN(c2ncc(C(F)(F)F)cc2Cl)CC1	.	-	.	-	-	-
SMILES	tolC growth inh	PLAP activator	HePTP inhibitor	PostGolgi yeast	E coli WT exp	PostGolgi ctrl
COc1ccccc1N1CCN(C(CNS(=O)(=O)c2cc(F)ccc2F)c2cccnc2)CC1 (stereo not drawn)	-	.	-	.	.	.
Cc1ccc(-c2cc(C(=O)Nc3cc(C)on3)c3ccccc3n2)c(C)c1	-	-	-	-	-	37
O=C(OCn1ncc(Br)c(Br)c1=O)c1ccc(F)cc1	.	-	.	107	-	46
Cc1ccc(Oc2ccc(-c3nc(N)nc(N)n3)cc2)cc1C	.	-	.	-	-	50
Cc1c(C#N)c(N)c(C(=O)c2ccccc2)n1-c1ccccc1	.	.	70	.	.	.
COc1cc2c(cc1OC)C1(CCCC1)C(N)=C2C#N	-	.	-	-	-	-
Cc1cc(C(=O)CSc2n[nH]c(N)n2)c(C)n1C1CC1	.	-	.	-	-	-
O=C(Nc1ccc(Cn2cccn2)cc1)c1ccc(COc2ccccc2Br)cc1	.	-	.	-	-	32
Cc1ccc(-c2nc(CSCC(=O)NCCCN3CCOCC3)c(C)o2)cc1	-	-	.	-	-	-
CCOC(=O)c1c(NC(=O)CNCc2ccccc2)sc2c1CCCCC2	.	.	-	.	.	.
CC(C)NS(=O)(=O)c1ccc(OCC(=O)Nc2cccc3ccccc23)cc1	.	-	.	-	-	-
